Here are results for four compounds from ChEMBL document CHEMBL3351590, “8-Methyltryptanthrin-induced differentiation of P19CL6 embryonal carcinoma cells into spontaneously beating cardiomyocyte-like cells” (2014).

Calls of active or inactive are those of the source. The calls are words filed in the database; no cut-off is given here.

For experiment [1], the system named is P19CL6. As to the kind of experiment: Induction of differentiation of C3H/He mouse P19CL6 cells assessed as aggregate formation at 0.1 to 1 uM on day 10 by phase contrast microscopic analysis. It is filed as functional, cell-based. The essentials:
(§1)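 Cells are seeded at 2.0 × 10^4 per 35 mm dish in α-MEM with 10% FBS, penicillin and streptomycin, plus compound (final DMSO ≤0.1%), with medium changed every 48 h. Aggregates and beating aggregates are counted every 2 days by phase-contrast microscopy in five ×100 fields (total 8.8 mm2), up to day 18. Mean ± SEM, n = 7.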

The test system of experiment [2] is P19CL6. As to the kind of experiment: Induction of Cav1.2 gene expression in C3H/He mouse P19CL6 cells. The format is functional, cell-based. An outline of the steps: (§2)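 P19CL6 cells are cultured in α-MEM with 10% FBS, with compound (final DMSO ≤0.1%) renewed every 48 h. Total RNA is taken on day 10 and/or 18 and reverse-transcribed with random primers. Real-time PCR: 95 °C 10 min, then 40 cycles of 95 °C 15 s and 60 °C 1 min. Expression is normalized to G3PDH and given as a ratio to day 0.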

Experiment [3] deals with P19CL6. As to the kind of experiment: Induction of differentiation of C3H/He mouse P19CL6 cells assessed as beating aggregate formation at 0.1 to 1 uM on day 10 by phase contrast microscopic analysis. It is filed as functional, cell-based. The essentials: as §1
Experiment [4] relates to P19CL6. Nature of the experiment: Induction of Cav1.2 gene expression in C3H/He mouse P19CL6 cells at 1 uM by RT-PCR analysis. Particulars: TDE = time-dependent effect. It is filed as functional, cell-based. The essentials: as §2
Experiment [5] concerns P19CL6. As to the kind of experiment: Induction of Cav1.2 gene expression in C3H/He mouse P19CL6 cells on day 10 and 18 by RT-PCR analysis. It is filed as functional, cell-based. The essentials: as §2
Experiment [6] relates to P19CL6. As to the kind of experiment: Effect on Cav3.2 gene expression in C3H/He mouse P19CL6 cells at 1 uM by RT-PCR analysis. The format is functional, cell-based. An outline of the steps:
as §2

Experiment [7] in a line: Induction of differentiation of C3H/He mouse P19CL6 cells assessed as beating rate of cardiomyocyte-like cells at 1 uM on day 18 (reference value: 45.2 +/- 4.2 bpm). It is filed as functional.
In experiment [8] the test system is P19CL6. As to the kind of experiment: Effect on GJB1 gene expression in C3H/He mouse P19CL6 cells at 1 uM by RT-PCR analysis. The format is functional, cell-based. An outline of the steps:
as §2

Experiment [9] has as its system P19CL6. As to the kind of experiment: Effect on GJA4 gene expression in C3H/He mouse P19CL6 cells at 1 uM by RT-PCR analysis. The format is functional, cell-based. The essentials:
as §2

Experiment [10] can be described thus: Induction of Cav1.2 gene expression in C3H/He mouse P19CL6 cells at 1 uM on day 18 by RT-PCR analysis relative to control. The format is functional. The essentials:
as §2

A short description of experiment [11]: Induction of alpha-MHC gene expression in C3H/He mouse P19CL6 cells at 1 uM measured on day 10 and 18 by RT-PCR analysis relative to control. It is filed as functional. An outline of the steps:
(§3)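 Cardiac gene qPCR (α-MHC, GATA4, BMP2) in P19CL6 cells kept in α-MEM/10% FBS with agent, medium renewed at 48 h intervals. RNA is harvested on days 10 and 18 and reverse-transcribed with random primers. PCR runs 40 cycles (95 °C 15 s, 60 °C 1 min). Values are normalized to G3PDH, expressed relative to day 0, as mean ± SEM, n = 4.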

Experiment [12] can be described thus: Induction of differentiation of C3H/He mouse P19CL6 cells assessed as number of beating aggregates at 1 uM on day 18 by phase contrast microscopic analysis. It is filed as functional. The essentials: as §1
Experiment [13] can be described thus: Induction of GJA1 gene expression in C3H/He mouse P19CL6 cells at 1 uM on day 18 by RT-PCR analysis relative to control. The format is functional. An outline of the steps:
as §2

For experiment [14], the system named is P19CL6. Nature of the experiment: Effect on HCN4 gene expression in C3H/He mouse P19CL6 cells at 1 uM by RT-PCR analysis. It is filed as functional, cell-based. The essentials:
as §2

Experiment [15] is described as follows: Decrease in Cav1.3 gene expression in C3H/He mouse P19CL6 cells at 1 uM on day 10 and day 18 by RT-PCR analysis. The format is functional, cell-based. The essentials: as §2
A short description of experiment [16]: Increase in area of beating aggregates in C3H/He mouse P19CL6 cells on day 18 by phase contrast microscopic analysis (reference value: 0.5 +/- 0.3 /mm2). It is filed as functional.
In experiment [17] the test system is P19CL6. As to the kind of experiment: Induction of differentiation of C3H/He mouse P19CL6 cells assessed as beating aggregate formation at 0.1 to 1 uM on day 18 by phase contrast microscopic analysis. It is filed as functional, cell-based. An outline of the steps: as §1
Experiment [18] in a line: Induction of BMP2 gene expression in C3H/He mouse P19CL6 cells at 1 uM measured on day 10 and 18 by RT-PCR analysis relative to control. It is filed as functional. An outline of the steps:
as §3

For experiment [19], the system named is P19CL6. As to the kind of experiment: Induction of differentiation of C3H/He mouse P19CL6 cells assessed as aggregate formation at 0.1 to 1 uM on day 18 by phase contrast microscopic analysis. The format is functional, cell-based. The essentials:
as §1

The test system of experiment [20] is P19CL6. Nature of the experiment: Induction of differentiation of C3H/He mouse P19CL6 cells assessed as beating aggregate formation on day 10 by phase contrast microscopic analysis. The format is functional, cell-based. The essentials:
as §1

Experiment [21] is described as follows: Induction of Cav1.2 gene expression in C3H/He mouse P19CL6 cells at 1 uM on day 10 by RT-PCR analysis relative to control. It is filed as functional. The essentials: as §2
Experiment [22] in a line: Induction of GJA5 gene expression in C3H/He mouse P19CL6 cells at 1 uM on day 10 by RT-PCR analysis relative to control. It is filed as functional. An outline of the steps: as §2
The test system of experiment [23] is P19CL6. As to the kind of experiment: Effect on GJC1 gene expression in C3H/He mouse P19CL6 cells at 1 uM by RT-PCR analysis. It is filed as functional, cell-based. An outline of the steps:
as §2

Experiment [24] deals with P19CL6. Nature of the experiment: Induction of differentiation of C3H/He mouse P19CL6 cells assessed as beating aggregate formation at 0.1 to 1 uM using compound dissolved in 0.03% DMSO by phase contrast microscopic analysis. The format is functional, cell-based. The essentials:
as §1

The subject of experiment [25] is P19CL6. As to the kind of experiment: Induction of alpha-MHC gene expression in C3H/He mouse P19CL6 cells at 1 uM by RT-PCR analysis. The format is functional, cell-based. To be noted: TDE = time-dependent effect. An outline of the steps: as §3
Experiment [26] in a line: Induction of differentiation of C3H/He mouse P19CL6 cells assessed as number of aggregates at 1 uM on day 18 by phase contrast microscopic analysis (reference value: 38.2 +/- 8.4/mm2). The format is functional. An outline of the steps: as §1
Experiment [27] has as its system P19CL6. Nature of the experiment: Induction of Cav3.1 gene expression in C3H/He mouse P19CL6 cells at 1 uM on day 18 by RT-PCR analysis. The format is functional, cell-based. An outline of the steps:
as §2

The subject of experiment [28] is P19CL6. As to the kind of experiment: Induction of GATA4 gene expression in C3H/He mouse P19CL6 cells at 1 uM by RT-PCR analysis. Particulars: TDE = time-dependent effect. The format is functional, cell-based. An outline of the steps: as §3
The subject of experiment [29] is P19CL6. Nature of the experiment: Effect on HCN2 gene expression in C3H/He mouse P19CL6 cells at 1 uM by RT-PCR analysis. It is filed as functional, cell-based. The essentials: as §2
The subject of experiment [30] is P19CL6. As to the kind of experiment: Induction of BMP2 gene expression in C3H/He mouse P19CL6 cells at 1 uM by RT-PCR analysis. It is filed as functional, cell-based. Particulars: TDE = time-dependent effect. An outline of the steps: as §3
Experiment [31] is described as follows: Induction of GJA5 gene expression in C3H/He mouse P19CL6 cells at 1 uM on day 18 by RT-PCR analysis relative to control. The format is functional. An outline of the steps:
as §2

A short description of experiment [32]: Induction of GATA4 gene expression in C3H/He mouse P19CL6 cells at 1 uM measured on day 10 and 18 by RT-PCR analysis relative to control. It is filed as functional. The essentials:
as §3

Experiment [33] concerns P19CL6. Nature of the experiment: Induction of differentiation of C3H/He mouse P19CL6 cells assessed as aggregate formation on day 10 by phase contrast microscopic analysis. It is filed as functional, cell-based. An outline of the steps: as §1
The nature of experiment [34]: Decrease in Cav3.1 gene expression in C3H/He mouse P19CL6 cells at 1 uM on day 10 by RT-PCR analysis relative to control. It is filed as functional, cell-based. The essentials:
as §2

For experiment [35], the system named is P19CL6. As to the kind of experiment: Induction of BMP2 gene expression in C3H/He mouse P19CL6 cells at 1 uM measured on day 10 and 18 by RT-PCR analysis. The format is functional, cell-based. The essentials:
as §3

Experiment [36] concerns P19CL6. Nature of the experiment: Induction of alpha-MHC gene expression in C3H/He mouse P19CL6 cells at 1 uM measured on day 10 and 18 by RT-PCR analysis. The format is functional, cell-based. An outline of the steps: as §3
For experiment [37], the system named is P19CL6. Nature of the experiment: Induction of GATA4 gene expression in C3H/He mouse P19CL6 cells at 1 uM measured on day 10 and 18 by RT-PCR analysis. The format is functional, cell-based. The essentials:
as §3

Regarding `CCc1ccc2c(c1)C(=O)c1nc3ccccc3c(=O)n1-2`, the outcome in the experiment on P19CL6 [1], in the experiment with P19CL6 [2] and with P19CL6 [3] was inactive.

Take `Cc1ccc2c(c1)C(=O)c1nc3ccccc3c(=O)n1-2`: the Activity entry is “tde” in the experiment on P19CL6 [4]; “Dose-dependent effect” with P19CL6 [5]; 52.1 bpm in experiment [7]; 33.7 /mm2 in [12]; 2.7 mm2 in experiment [16]; “Dose-dependent effect” in the experiment on P19CL6 [20]. Also, the Activity entry with P19CL6 [25] is “tde”; in [26], 47.3 /mm2; with P19CL6 [28] it was “tde”; with P19CL6 [30], “tde”; in the experiment with P19CL6 [33], “Dose-dependent effect”. Besides, the result with P19CL6 [6], in the experiment with P19CL6 [8], with P19CL6 [9], in the experiment with P19CL6 [14], with P19CL6 [23] and in the experiment with P19CL6 [29] was inactive. Moreover, the “fold change (FC)” value in [10] worked out at 3.38; in [11], 1130.1; in experiment [13], 1.38; in experiment [18] it was 84.4; in [21], 1.9; in experiment [22], 17.44. The “fold change (FC)” value in experiment [31] amounted to 7.06; in [32] it was 30.3; in experiment [34], 0.21. Besides, in experiment [15], the inhibition result was “Active”. Further, the outcome with P19CL6 [17], in the experiment with P19CL6 [19], in the experiment with P19CL6 [24] and in the experiment with P19CL6 [27] was Active.

For the compound `CCCc1ccc2c(c1)C(=O)c1nc3ccccc3c(=O)n1-2`, the result in the experiment on P19CL6 [1], in the experiment on P19CL6 [2] and in the experiment on P19CL6 [3] was inactive.

`O=C1c2ccccc2-n2c1nc1ccccc1c2=O`: the outcome in the experiment with P19CL6 [1], in the experiment with P19CL6 [2], in the experiment on P19CL6 [35], in the experiment with P19CL6 [3], with P19CL6 [36] and with P19CL6 [37] was inactive.
